pIC50: −log10 of the molar value. Activity calls are given as the source filed them. The rule behind the calls is not given here.
Columns and labels:
[1] = biological target: T1, Transient receptor potential cation channel subfamily A member 1 (Homo sapiens, UniProt O75762); test: Antagonist activity at human TRPA1 expressed in human IMR90 cells assessed as inhibition of acrolein-induced calcium influx at 30 uM after 40 mins by fluorescence analysis; type: functional, cell-based; settings: IMR-90
T1 sequence (O75762 whole entry): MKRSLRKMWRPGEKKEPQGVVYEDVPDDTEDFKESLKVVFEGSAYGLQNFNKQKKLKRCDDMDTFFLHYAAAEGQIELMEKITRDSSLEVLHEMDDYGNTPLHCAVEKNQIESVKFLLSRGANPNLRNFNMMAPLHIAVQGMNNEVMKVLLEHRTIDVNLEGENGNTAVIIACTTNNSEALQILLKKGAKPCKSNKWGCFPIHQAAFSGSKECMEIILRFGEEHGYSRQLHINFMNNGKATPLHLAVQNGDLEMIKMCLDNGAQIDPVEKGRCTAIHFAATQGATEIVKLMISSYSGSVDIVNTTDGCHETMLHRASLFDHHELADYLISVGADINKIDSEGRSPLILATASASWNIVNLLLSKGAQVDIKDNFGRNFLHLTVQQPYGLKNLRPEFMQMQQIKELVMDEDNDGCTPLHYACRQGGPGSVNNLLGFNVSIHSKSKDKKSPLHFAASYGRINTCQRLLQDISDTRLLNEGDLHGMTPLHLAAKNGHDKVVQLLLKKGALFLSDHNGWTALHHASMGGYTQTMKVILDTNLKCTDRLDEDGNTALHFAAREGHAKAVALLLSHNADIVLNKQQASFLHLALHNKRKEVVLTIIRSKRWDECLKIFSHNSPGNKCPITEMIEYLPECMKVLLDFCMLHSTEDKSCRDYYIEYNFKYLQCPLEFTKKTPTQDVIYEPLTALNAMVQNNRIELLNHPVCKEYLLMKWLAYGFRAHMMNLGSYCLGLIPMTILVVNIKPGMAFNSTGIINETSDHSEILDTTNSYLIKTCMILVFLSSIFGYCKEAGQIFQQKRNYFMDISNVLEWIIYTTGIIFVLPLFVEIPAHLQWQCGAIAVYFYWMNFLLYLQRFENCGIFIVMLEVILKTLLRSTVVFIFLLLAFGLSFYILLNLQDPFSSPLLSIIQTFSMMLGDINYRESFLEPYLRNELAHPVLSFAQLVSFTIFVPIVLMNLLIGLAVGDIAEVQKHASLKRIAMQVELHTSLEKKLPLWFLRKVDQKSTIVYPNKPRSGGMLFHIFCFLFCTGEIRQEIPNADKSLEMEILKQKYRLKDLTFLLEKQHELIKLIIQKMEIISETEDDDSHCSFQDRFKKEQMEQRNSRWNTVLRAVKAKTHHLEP
In short: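 IMR90 fetal lung fibroblasts, which constitutively express human TRPA1, were grown in DMEM with 10% FBS and 2 mM L-glutamine at 37 °C under 5% CO₂, then plated on glass coverslips to 60% confluence. Cells were loaded with Fura-2 AM for 40 min at 37 °C in HEPES buffer (pH 7.4, 0.1% BSA). Single-cell F340/F380 ratio was recorded during acrolein challenge in the presence of antagonist. %inhibition is mean ± SEM from ≥25 cells across three experiments; IC₅₀ (with CI) comes from a variable-slope sigmoidal fit.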

[2] = biological target: Transient receptor potential cation channel subfamily A member 1 (Rattus norvegicus) (UniProt Q6RI86); test: Antagonist activity at Sprague-Dawley rat TRPA1 expressed in rat DRG neurons assessed as inhibition of acrolein-induced calcium influx at 3 uM after 40 mins by fluorescence analysis; type: functional
Sequence of Transient receptor potential cation channel subfamily A member 1 (Rattus norvegicus) (Q6RI86 whole entry): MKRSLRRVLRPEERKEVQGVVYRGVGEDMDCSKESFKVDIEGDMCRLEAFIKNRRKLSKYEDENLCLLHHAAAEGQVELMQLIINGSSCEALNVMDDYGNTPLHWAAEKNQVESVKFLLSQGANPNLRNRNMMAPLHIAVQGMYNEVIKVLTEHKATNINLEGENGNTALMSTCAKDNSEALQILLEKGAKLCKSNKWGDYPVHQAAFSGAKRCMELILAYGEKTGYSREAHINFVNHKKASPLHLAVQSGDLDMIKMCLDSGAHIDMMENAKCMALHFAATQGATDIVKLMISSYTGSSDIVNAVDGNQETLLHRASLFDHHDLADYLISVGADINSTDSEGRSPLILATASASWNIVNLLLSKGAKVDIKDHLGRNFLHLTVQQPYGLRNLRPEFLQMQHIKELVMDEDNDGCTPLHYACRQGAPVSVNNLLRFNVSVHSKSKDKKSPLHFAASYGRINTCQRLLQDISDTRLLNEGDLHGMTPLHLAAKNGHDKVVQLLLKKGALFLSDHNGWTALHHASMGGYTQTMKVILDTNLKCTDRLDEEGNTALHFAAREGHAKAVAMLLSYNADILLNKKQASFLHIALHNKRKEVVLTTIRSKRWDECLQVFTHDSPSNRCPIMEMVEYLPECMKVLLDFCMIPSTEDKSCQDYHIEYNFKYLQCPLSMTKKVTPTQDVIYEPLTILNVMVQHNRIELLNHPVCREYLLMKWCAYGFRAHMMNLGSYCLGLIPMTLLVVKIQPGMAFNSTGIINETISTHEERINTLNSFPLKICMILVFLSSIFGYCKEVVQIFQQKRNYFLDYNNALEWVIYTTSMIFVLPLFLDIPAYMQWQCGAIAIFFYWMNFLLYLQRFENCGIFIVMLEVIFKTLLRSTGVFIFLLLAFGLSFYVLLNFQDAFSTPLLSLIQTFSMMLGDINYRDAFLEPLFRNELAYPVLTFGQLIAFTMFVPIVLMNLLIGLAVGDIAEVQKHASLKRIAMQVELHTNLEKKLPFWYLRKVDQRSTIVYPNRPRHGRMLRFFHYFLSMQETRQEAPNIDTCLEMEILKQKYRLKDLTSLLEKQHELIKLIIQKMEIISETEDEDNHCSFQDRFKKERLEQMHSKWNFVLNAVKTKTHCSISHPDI
In short: (§1)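 DRG neurons came from male Sprague–Dawley rats (100 g). Ganglia were digested in HBSS with collagenase 1A (2 mg/ml) and trypsin (1 mg/ml) for 35 min at 37 °C, dissociated through 23–25 G needles in medium with 10% FBS and 10% horse serum, then filtered and centrifuged. Neurons were loaded with Fura-2 AM for 40 min at 37 °C in HEPES buffer (pH 7.4). F340/F380 was recorded under acrolein with antagonist present. %inhibition is mean ± SEM from ≥20 neurons across three experiments; IC₅₀ comes from a variable-slope sigmoidal fit.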

[3] = biological target: Transient receptor potential cation channel subfamily V member 1 (Rattus norvegicus) (UniProt O35433); test: Antagonist activity at Sprague-Dawley rat TRPV1 expressed in rat DRG neurons assessed as inhibition of capsaicin-induced calcium influx after 40 mins by fluorescence analysis; type: functional
Sequence of Transient receptor potential cation channel subfamily V member 1 (Rattus norvegicus) (O35433 whole entry): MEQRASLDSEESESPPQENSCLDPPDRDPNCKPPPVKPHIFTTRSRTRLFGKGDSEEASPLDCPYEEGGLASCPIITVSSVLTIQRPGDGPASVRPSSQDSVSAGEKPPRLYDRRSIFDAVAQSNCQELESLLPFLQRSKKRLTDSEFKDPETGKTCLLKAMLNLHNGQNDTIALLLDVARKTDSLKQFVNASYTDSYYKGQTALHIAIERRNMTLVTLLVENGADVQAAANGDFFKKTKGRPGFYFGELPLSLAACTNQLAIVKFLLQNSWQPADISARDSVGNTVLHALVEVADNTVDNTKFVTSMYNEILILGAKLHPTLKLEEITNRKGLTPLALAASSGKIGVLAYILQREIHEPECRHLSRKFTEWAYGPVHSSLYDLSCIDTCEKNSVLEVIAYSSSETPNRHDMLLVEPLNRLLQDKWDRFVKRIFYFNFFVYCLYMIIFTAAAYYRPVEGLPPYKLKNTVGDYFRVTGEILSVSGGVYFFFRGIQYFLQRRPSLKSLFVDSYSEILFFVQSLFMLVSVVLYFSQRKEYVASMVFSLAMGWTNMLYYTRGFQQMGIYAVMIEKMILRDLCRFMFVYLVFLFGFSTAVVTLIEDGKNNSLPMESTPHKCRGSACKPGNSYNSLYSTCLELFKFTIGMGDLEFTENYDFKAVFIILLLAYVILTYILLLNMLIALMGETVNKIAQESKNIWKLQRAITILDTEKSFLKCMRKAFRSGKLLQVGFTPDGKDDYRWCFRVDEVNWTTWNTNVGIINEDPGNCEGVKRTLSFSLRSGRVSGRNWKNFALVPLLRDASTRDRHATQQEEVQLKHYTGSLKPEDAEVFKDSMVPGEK

[4] = biological target: T1, Transient receptor potential cation channel subfamily A member 1; test: Antagonist activity at human TRPA1 expressed in human IMR90 cells assessed as inhibition of acrolein-induced calcium influx at 3 uM after 40 mins by fluorescence analysis; type: functional, cell-based; settings: IMR-90
[5] = biological target: Transient receptor potential cation channel subfamily A member 1 (Rattus norvegicus) (UniProt Q6RI86); test: Antagonist activity at Sprague-Dawley rat TRPA1 expressed in rat DRG neurons assessed as inhibition of acrolein-induced calcium influx at 30 uM after 40 mins by fluorescence analysis; type: functional; in short: as §1
[6] = biological target: Transient receptor potential cation channel subfamily A member 1 (Rattus norvegicus, UniProt Q6RI86); test: (§2) Antagonist activity at Sprague-Dawley rat TRPA1 expressed in rat DRG neurons assessed as inhibition of acrolein-induced calcium influx after 40 mins by fluorescence analysis; type: functional; in short: as §1
Sequence of Transient receptor potential cation channel subfamily A member 1 (Rattus norvegicus, UniProt Q6RI86) (Q6RI86 whole entry): as the sequence (Q6RI86 whole entry) above

[7] = biological target: T1, Transient receptor potential cation channel subfamily A member 1; test: Antagonist activity at human TRPA1 expressed in human IMR90 cells assessed as inhibition of acrolein-induced calcium influx after 40 mins by fluorescence analysis
[8] = biological target: Transient receptor potential cation channel subfamily A member 1 (Rattus norvegicus) (UniProt Q6RI86); test: as §2; type: functional; in short: as §1
[9] = biological target: T1, Transient receptor potential cation channel subfamily A member 1; settings: IMR-90, 1 uM
[10] = biological target: T1, Transient receptor potential cation channel subfamily A member 1; test: Antagonist activity at human TRPA1 expressed in CHO cells assessed as inhibition of calcium influx; type: functional, cell-based

| Compound | inhibition [1] [%] | inhibition [2] [%] | inhibition [5] [%] | also measured |
| --- | --- | --- | --- | --- |
| Cc1ccc(CNC(=O)Cn2ccc3c2c(=O)n(C)c(=O)n3C)cc1 | < 50 |  |  |  |
| COc1ccc(NC(=O)Cn2ccc3c2c(=O)n(C)c(=O)n3C)cc1 | < 50 |  |  |  |
| Cn1c(=O)c2c(ccn2CC(=O)Nc2ccc(C3CCCCC3)cc2)n(C)c1=O | < 50 |  |  |  |
| Cn1c(=O)c2c(ccn2CC(=O)Nc2ccc(Cl)cc2)n(C)c1=O | < 50 |  |  |  |
| CC(=C\c1ccc(Cl)cc1)/C(C)=N/O [AP18 5] | 98.9 | 45.2 | 90.1 | inhibition [3]: inactive; inhibition [4]: 69.1%; pIC50 [6]: 5.47; pIC50 [7]: 5.66 |
| CC(C)c1ccc(NC(=O)Cn2cnc3c2c(=O)n(C)c(=O)n3C)cc1 | 97.5 | 80.7 | 99.8 | inhibition [3]: inactive; inhibition [4]: 73.2%; pIC50 [6]: 5.68 |
| CN(C(=O)Cn1ccc2c1c(=O)n(C)c(=O)n2C)c1ccc(F)cc1 | < 50 |  |  |  |
| CCCCCCc1ccc(NC(=O)Cn2ccc3c2c(=O)n(C)c(=O)n3C)cc1 |  | 35.5 | 93.3 |  |
| Cn1c(=O)c2c(ccn2CC(=O)Nc2ccc(C(C)(C)C)cc2)n(C)c1=O |  | 10.7 | 95.8 |  |
| Cn1c(=O)c2c(ccn2CC(=O)Nc2nc(-c3ccc(C(F)(F)F)cc3)cs2)n(C)c1=O |  | 58.3 | 80.2 |  |
| Cn1c(=O)c2c(ccn2CC(=O)Nc2ccc(N3CCOCC3)cc2)n(C)c1=O | < 50 |  |  |  |
| Cn1c(=O)c2c(ccn2CC(=O)NCc2ccccc2)n(C)c1=O | < 50 |  |  |  |
| Cn1c(=O)c2c(ccn2CC(=O)Nc2nc(-c3ccc(F)c(C(F)(F)F)c3)cs2)n(C)c1=O | 99.3 | 80.6 | 99.6 | inhibition [3]: inactive; inhibition [4]: 76.1%; pIC50 [6]: 5.89; inhibition [8]: Dose-dependent effect; pIC50 [7]: 5.89 |
| Cn1c(=O)c2c(ccn2CC(=O)Nc2ccc(S(=O)(=O)NCc3ccccc3)cc2)n(C)c1=O | < 50 |  |  |  |
| Cn1c(=O)c2c(ccn2CC(=O)Nc2ccc(I)cc2)n(C)c1=O |  | 12.4 | 85.4 |  |
| CC(C)c1ccc(NC(=O)Cn2ccc3c2c(=O)n(C)c(=O)n3C)cc1 | < 50 |  |  |  |

| Compound | inhibition [1] [%] | inhibition [2] [%] | inhibition [5] [%] | also measured |
| --- | --- | --- | --- | --- |
| Cn1c(=O)c2c(ccn2CC(=O)Nc2cccc(I)c2)n(C)c1=O | < 50 |  |  |  |
| Cn1c(=O)c2c(ccn2CC(=O)Nc2nc(-c3ccc(F)cc3)cs2)n(C)c1=O | 82.8 | 3.6 | 99.2 | inhibition [4]: 47.9%; pIC50 [7]: 5.39 |
| Cn1c(=O)c2c(ccn2CC(=O)Nc2ccc(F)cc2F)n(C)c1=O | < 50 |  |  |  |
| Cn1c(=O)c2c(ccn2CC(=O)Nc2nc(-c3ccc(I)cc3)cs2)n(C)c1=O | < 50 |  |  |  |
| Cn1c(=O)c2c(ccn2CC(=O)Nc2ccc(F)c(F)c2)n(C)c1=O | < 50 |  |  |  |
| Cn1c(=O)c2c(ccn2CC(=O)NCCCc2ccccc2)n(C)c1=O | < 50 |  |  |  |
| Cn1c(=O)c2c(ccn2CC(=O)NC23CC4CC(CC(C4)C2)C3)n(C)c1=O | < 50 |  |  |  |
| CCCCc1ccc(NC(=O)Cn2ccc3c2c(=O)n(C)c(=O)n3C)cc1 | 99 | 94.4 | 97.1 | inhibition [4]: 93.5%; pIC50 [7]: 5.96 |
| Cn1c(=O)c2c(ccn2CC(=O)Nc2ccc(SC(F)(F)F)cc2)n(C)c1=O | < 50 |  |  |  |
| Cn1c(=O)c2c(ccn2CC(=O)NCCc2ccccc2)n(C)c1=O | < 50 |  |  |  |
| Cn1c(=O)c2c(ccn2CC(=O)Nc2nc(-c3ccccc3)cs2)n(C)c1=O | < 50 |  |  |  |
| Cn1c(=O)c2c(ccn2CC(=O)Nc2ccc(OC(F)(F)F)cc2)n(C)c1=O |  | 36.8 | 99.5 |  |
| Cn1c(=O)c2c(ccn2CC(=O)Nc2ccc(C(F)(F)F)cc2)n(C)c1=O | 99.1 | 58.8 | 99.7 | inhibition [3]: inactive; inhibition [4]: 99%; inhibition [9]: 88.7%; pIC50 [6]: 5.55; inhibition [8]: Dose-dependent effect; pIC50 [7]: 6.40 |
| COc1cccc(C2NC(=S)NC3=C2C(=O)c2ccccc23)c1 (centres undefined) | 98.8 | 40.2 | 99.5 | inhibition [3]: inactive; inhibition [4]: 83.1%; pIC50 [10]: 6.89; pIC50 [6]: 5.47; pIC50 [7]: 5.82 |
| CCN(CC)S(=O)(=O)c1ccc(NC(=O)Cn2ccc3c2c(=O)n(C)c(=O)n3C)cc1 | < 50 |  |  |  |
| CCCCCCc1ccc(-c2csc(NC(=O)Cn3ccc4c3c(=O)n(C)c(=O)n4C)n2)cc1 |  | 92.4 | 99.4 |  |

— ChEMBL document CHEMBL1944607, “7-Substituted-pyrrolo[3,2-d]pyrimidine-2,4-dione derivatives as antagonists of the transient receptor potential ankyrin 1 (TRPA1) channel: a promising approach for treating pain and inflammation” (Bioorg Med Chem, 2012)
